This is an account of results in ChEMBL document CHEMBL5500386, “Design, synthesis and bioactivity evaluation of 4-hydroxycoumarin derivatives as potential anti-inflammatory agents against acute lung injury and colitis” (Eur J Med Chem, 2024).

Molecules are shown by their SMILES. The source made the active and inactive calls. The rule behind the calls is not given here.

In data set [1] the test system is Mus musculus. The experiment in a line: Antiinflammatory activity in DSS-induced male C57BL/6 mouse model of inflammatory bowel disease assessed as normal appearance of crypt cells at 20 mg/kg, IG administered with compound and DSS for 7 days followed by DSS replacement with distilled water for 3 days by H and E staining based analysis. The class given is functional, organism-based. As to conditions: time 10.0 day.

The subject of data set [2] is Mus musculus. Nature of the data set: Protection against LPS-induced C57BL/6 mouse model of acute lung injury assessed as reduction in number of neutrophils in BALF at 20 mg/kg, po administered 3 times for every 12 hrs followed by LPS stimulation at 5 mg/kg and measured after 6 hrs. The class given is functional, organism-based. The settings on record: time 30.0 hrs. In outline:
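C57BL/6 mice, 6 per group. Gavaged at 20 mg/kg three times at 12 h intervals; controls received saline, and dexamethasone 20 mg/kg served as reference. After the last dose, LPS 5 mg/kg given intratracheally. At 6 h, blood collected for serum IL-6 by ELISA. Left lung lavaged with 3 × 200 μL saline, and BALF assayed for IL-6, total protein and neutrophil count. Mean ± SEM, n = 6.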

Data set [3] has as its system Mus musculus. The experiment in a line: Protection against LPS-induced C57BL/6 mouse model of acute lung injury assessed as reduction in inflammatory cell infiltration in lung at 20 mg/kg, po administered 3 times for every 12 hrs followed by LPS stimulation at 5 mg/kg and measured after 6 hrs by H and E staining based analysis. As to conditions: time 30.0 hrs. The class given is functional, organism-based. In outline:
(§1)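 LPS-induced ALI in C57BL/6 mice: 20 mg/kg orally three times at 12 h intervals, then intratracheal LPS 5 mg/kg, killed at 6 h. Lungs paraffin-embedded, cut into 5 μm sections and H&E stained. Viewed at ×20.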

Data set [4] has as its system Mus musculus. The experiment in a line: Antiinflammatory activity in DSS-induced male C57BL/6 mouse model of inflammatory bowel disease assessed as normal appearance of goblet cells at 20 mg/kg, IG administered with compound and DSS for 7 days followed by DSS replacement with distilled water for 3 days by H and E staining based analysis. The format is functional, organism-based. The settings on record: time 10.0 day.

The test system of data set [5] is Mus musculus. The experiment in a line: Antiinflammatory activity in DSS-induced male C57BL/6 mouse model of inflammatory bowel disease assessed as increase in colon length at 20 mg/kg, IG administered with compound and DSS for 7 days followed by DSS replacement with distilled water for 3 days. The format is functional, organism-based. As to conditions: time 10.0 day.

Data set [6] addresses Interleukin-1 receptor-associated kinase 1 (Homo sapiens) (UniProt P51617). Nature of the data set: Inhibition of IRAK1 (unknown origin) at 10 uM relative to control.
Data set [7] deals with Mus musculus. Nature of the data set: Antiinflammatory activity in DSS-induced male C57BL/6 mouse model of inflammatory bowel disease assessed as inhibition of IL-6 release in plasma at 20 mg/kg, IG administered with compound and DSS for 7 days followed by DSS replacement with distilled water for 3 days. The format is functional, organism-based. As to conditions: time 10.0 day.

Data set [8] deals with Mus musculus. The experiment in a line: Protection against LPS-induced C57BL/6 mouse model of acute lung injury assessed as reduction in interstitial edema in lungs at 20 mg/kg, po administered 3 times for every 12 hrs followed by LPS stimulation at 5 mg/kg and measured after 6 hrs by H and E staining based analysis. The format is functional, organism-based. The settings on record: time 30.0 hrs. Put shortly:
as §1

The test system of data set [9] is J774.A1. Nature of the data set: Antiinflammatory activity in LPS-induced mouse J774.A1 cells assessed as inhibition of IL-6 production pretreated for 30 mins followed by LPS stimulation and measured after 24 hrs by ELISA. The format is functional, cell-based. Put shortly: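 Cells pretreated 30 min with a gradient of concentrations (2.5–10 μM range) or DMSO, then given LPS 0.5 μg/mL for 24 h. IL-6 in medium measured by ELISA and normalised to living cell number by MTT. Expressed as % of the LPS group, mean ± SEM of triplicates. IC50 taken from the concentration-response.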

Data set [10] in a line: Acute toxicity in male ICR mouse assessed as histopathological changes in kidney at 500 to 1000 mg/kg, po administered daily for 10 days by H and E staining based analysis. The format is organism-based. The settings on record: in vivo, 240 h, dose 500-1000 mg/kg, time 10 day. Put shortly:
(§2)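 Male ICR mice (8 weeks, 30 g ± 2 g), acclimatised 1 week, randomised into 1000 mg/kg, 500 mg/kg and untreated control groups (n = 24 total). Dosed by daily gavage, compound dissolved in 0.5 % DMSO then added to normal saline. Body weight and behaviour recorded daily. Euthanised after 10 days; heart, liver, spleen, lung and kidney examined by H&E staining.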

Data set [11] can be described thus: Acute toxicity in male ICR mouse assessed as histopathological changes in heart at 500 to 1000 mg/kg, po administered daily for 10 days by H and E staining based analysis. The class given is organism-based. The settings on record: in vivo, 240 h, dose 500-1000 mg/kg, time 10 day. Put shortly: as §2
The test system of data set [12] is J774.A1. Nature of the data set: Inhibition of LPS-induced MAPK activation in mouse J774.A1 cells assessed as reduction in JNK phosphorylation at 5 to 20 uM pretreated for 2 hrs followed by LPS stimulation and measured after 30 mins by Western blot analysis. The format is cell-based. The settings on record: dose 5-20 µM, time 2.5 hrs. In outline:
(§3)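 J774A.1 macrophages pretreated with 20, 10 or 5 μM for 2 h, then LPS 0.5 μg/mL for 30 min. RIPA lysates quantified by Bradford. 40 μg run on 12.5 % SDS-PAGE and transferred to PVDF. Blocked 1.5 h in BSA, primary antibody overnight at 4 °C, secondary 2 h at room temperature, detected by ECL.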
For orientation: A western blot detects proteins with antibodies after separation by electrophoresis.

Data set [13] has as its system J774.A1. Nature of the data set: Inhibition of LPS-induced NF-kappaB activation in mouse J774.A1 cells assessed as reduction in p65 phosphorylation at 5 to 20 uM pretreated for 2 hrs followed by LPS stimulation and measured after 30 mins by Western blot analysis. The settings on record: dose 5-20 µM, time 2.5 hrs. The format is cell-based. In outline: as §3
Data set [14] can be described thus: Acute toxicity in male ICR mouse assessed as fatality at 500 to 1000 mg/kg, po administered daily for 10 days and measured daily. The class given is organism-based. As to conditions: in vivo, 240 h, dose 500-1000 mg/kg, time 10 day. In outline:
as §2

The test system of the next data set is THP-1. The experiment in a line: Antiinflammatory activity in LPS-induced human THP-1 cells assessed as reduction in IL-6 mRNA transcription pretreated for 2 hrs followed by LPS stimulation and measured after 6 hrs by RT-qPCR analysis. The format is functional, cell-based. As to conditions: dose 2.5-10 µM. Put shortly: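 J774A.1 or THP-1 cells pretreated with compound for 2 h, then LPS 0.5 μg/mL for 6 h, in triplicate. Total RNA extracted and reverse-transcribed. IL-6 quantified by RT-qPCR over 40 cycles and normalised to β-actin.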
On the technique in general: Quantitative PCR measures a nucleic acid by following its amplification.

Data set [15] in a line: Tmax in male Sprague-Dawley rat at 10 mg/kg, po measured upto 24 hrs by triple quadrupole mass spectrometric analysis. The class given is ADME, organism-based. The settings on record: in vivo. In outline:
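Male SD rats (8 weeks, 200 g ± 20 g), n = 3 per route. Oral: 10 mg/kg by gavage in 0.05 % DMSO/normal saline, tail-vein blood at 13 times from 10 min to 24 h. IV: 1 mg/kg tail vein in 5 % DMSO/30 % PEG400/65 % saline, 14 samples from 5 min to 24 h. Heparinised plasma precipitated with acetonitrile containing internal standard. Non-compartmental analysis on mean concentrations.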

Data set [16] can be described thus: Acute toxicity in male ICR mouse assessed as histopathological changes in liver at 500 to 1000 mg/kg, po administered daily for 10 days by H and E staining based analysis. The settings on record: in vivo, 240 h, dose 500-1000 mg/kg, time 10 day. The format is organism-based. Put shortly: as §2
Data set [17] has as its system Mus musculus. Nature of the data set: Protection against LPS-induced C57BL/6 mouse model of acute lung injury assessed as reduction in thickening of the alveolar septum in lungs at 20 mg/kg, po administered 3 times for every 12 hrs followed by LPS stimulation at 5 mg/kg and measured after 6 hrs by H and E staining based analysis. The format is functional, organism-based. The settings on record: time 30.0 hrs. In outline: as §1

Chain of Interleukin-1 receptor-associated kinase 1 (Homo sapiens) (P51617 whole entry, looked up): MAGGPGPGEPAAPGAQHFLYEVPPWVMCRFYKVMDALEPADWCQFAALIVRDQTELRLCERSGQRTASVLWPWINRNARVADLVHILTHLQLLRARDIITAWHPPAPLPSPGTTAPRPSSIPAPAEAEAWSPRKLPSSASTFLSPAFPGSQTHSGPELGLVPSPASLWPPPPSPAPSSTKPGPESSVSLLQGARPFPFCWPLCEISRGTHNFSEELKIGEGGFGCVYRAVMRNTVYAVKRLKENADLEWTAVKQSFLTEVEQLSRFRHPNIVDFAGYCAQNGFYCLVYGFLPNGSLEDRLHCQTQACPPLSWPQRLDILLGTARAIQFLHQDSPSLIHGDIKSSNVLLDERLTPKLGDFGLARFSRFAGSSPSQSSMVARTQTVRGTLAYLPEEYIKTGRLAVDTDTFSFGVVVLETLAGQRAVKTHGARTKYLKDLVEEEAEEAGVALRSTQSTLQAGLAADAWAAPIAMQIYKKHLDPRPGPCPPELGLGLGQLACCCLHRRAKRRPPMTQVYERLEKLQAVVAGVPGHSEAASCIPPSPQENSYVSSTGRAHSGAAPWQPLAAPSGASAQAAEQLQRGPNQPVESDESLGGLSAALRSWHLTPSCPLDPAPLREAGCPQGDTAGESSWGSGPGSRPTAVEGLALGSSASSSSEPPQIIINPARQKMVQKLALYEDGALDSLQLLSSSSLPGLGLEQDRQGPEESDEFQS

Usually inhibition stands for how much of the control response was suppressed. Broadly, the IC50 is the concentration that inhibits the measured activity by half. For orientation: Tmax means the time at which the peak concentration occurs. On to `CC(=O)N1CCN(CCOc2cc(=O)oc3ccccc23)CC1`, for which the result in the data set with Mus musculus [1], with Mus musculus [2], in the data set with Mus musculus [3], with Mus musculus [4], with Mus musculus [5] and in the data set on Mus musculus [7] was Active. The outcome with Mus musculus [8] and in the data set with Mus musculus [17] was Active. This compound also showed an inhibition in data set [6] of 48.1%. Further, the IC50 in the data set with J774.A1 [9] is 4.57 µM. The Activity entry with J774.A1 [9] (time 24.5 hrs) was “Dose-Dependent Effect”; in data set [10], “Non-Toxic”; in data set [11], “Non-Toxic”; in [14], “Non-Toxic”; in the data set with THP-1 it was “Dose-Dependent Effect”; in data set [16], “Non-Toxic”. Besides, the inhibition entry in the data set with J774.A1 [12] and in the data set with J774.A1 [13] was “inactive” throughout. For the same compound, the Tmax in [15] was found to be 40.2 min.
